{
  "source": "paper PMC4827469",
  "about": "(ACS Central Science, 2015)",
  "key": {"AsPC-1 [1]": {"system": "AsPC-1", "experiment": "in vitro cytotoxicity assay", "format": "cell-based", "conditions": "Homo sapiens, ASPC1, 48 h"}, "A549 [2]": {"system": "A549", "conditions": "read-out: IC50 reported in the lit.; A549 (12 h), KMUH ref 2c; cited from earlier work"}, "[3]": {"experiment": "mouse pharmacokinetic study", "format": "in vivo", "conditions": "male, Balb/C, whole blood, 50 mg/kg"}, "HepG2 [4]": {"system": "HepG2", "conditions": "HepG2, 5% FBS, 48 h incubation, SRB stain ref 2a; cited from earlier work"}, "[5]": {"experiment": "metabolite identification/biotransformation, rat liver microsomes", "format": "in vitro ADME"}, "H441 [6]": {"system": "H441", "conditions": "read-out: IC50 reported in the lit.; H441, KMUH ref 2c; cited from earlier work"}, "[7]": {"system": "Hep 3B HCC tumor xenografts", "experiment": "in vivo antitumor activity, subcutaneous Hep3B HCC xenograft in NSG mice", "design": "species or system mouse", "conditions": "female NSG mice, 50 mg/kg ip daily for 14 days", "in_short": "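Hep 3B hepatocellular carcinoma xenograft in mice, dosed per schedule. Paclitaxel positive control given iv at 24 mg/kg qd×5. Tumor growth inhibition, body weight and signs of toxicity monitored. Error given as SE computed from the average deviation.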"}, "MDA-MB-231": {"system": "MDA-MB-231", "conditions": "read-out: IC50 reported in the lit.; natural product, MDA-MB-231 (CCRC-60425) ref 1; cited from earlier work"}, "LNCaP": {"system": "LNCaP", "conditions": "read-out: IC50 reported in the lit.; natural product, LNCaP (CCRC-60088) ref 1; cited from earlier work"}, "[8]": {"system": "A549 subcutaneous xenografts", "conditions": "NOD/SCID mice, 2 weeks of oral 30 and 60 mg/kg ref 18; cited from earlier work"}, "Hep3B": {"system": "Hep3B", "conditions": "5% FBS, 48 h incubation, SRB stain ref 2a; cited from earlier work"}, "PANC-1 [9]": {"system": "PANC-1", "conditions": "read-out: IC50 reported in the lit.; PANC-1 (48 h), ATCC, SRB assay ref 2f; cited from earlier work"}, "PANC-1 [10]": {"system": "PANC-1", "experiment": "in vitro cytotoxicity assay", "format": "cell-based", "conditions": "Homo sapiens, PANC-1, 48 h"}, "AsPC-1 [11]": {"system": "AsPC-1", "conditions": "read-out: IC50 reported in the lit.; AsPC-1 (48 h), ATCC, SRB assay ref 2f; cited from earlier work"}, "H441 [12]": {"system": "H441", "experiment": "in vitro cytotoxicity assay", "format": "cell-based", "conditions": "Homo sapiens, NCI-H441, 72 h, read-out: IC50 (72 h)", "in_short": "(§1)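 Cells grown in medium with 10% FBS and exposed to test compound for 72 h. Viability read by MTS or MTT stain, and IC50 derived from the readings.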"}, "[13]": {"experiment": "metabolite identification/biotransformation, mouse liver microsomes", "format": "in vitro ADME", "conditions": "1 mg/ml protein, 5 µM drug, 1 mM NADPH, 37 °C"}, "A549 [14]": {"system": "A549", "experiment": "in vitro cytotoxicity assay", "format": "cell-based, human"}, "[15]": {"system": "panel of human tumor cell lines", "experiment": "panel of human tumor cell lines in vitro", "format": "cell-based", "in_short": "as §1"}, "H838 tumor cell line": {"system": "H838 tumor cell line", "conditions": "H838 tumor cell line ref 23 (Ho et al., Biomed. Pharmacother. 2014); cited from earlier work"}, "Hep 3B tumor model": {"system": "Hep 3B tumor model", "conditions": "initial tumor sizes 50–70 mm^3 ref 2a, 19; cited from earlier work"}, "HepG2 [16]": {"system": "HepG2", "experiment": "in vitro cytotoxicity assay", "format": "cell-based", "conditions": "Homo sapiens, HepG2, 72 h, read-out: IC50 (72 h)", "in_short": "as §1"}, "[17]": {"experiment": "metabolite identification/biotransformation, human liver microsomes", "format": "in vitro ADME"}},
  "note": "Where two headings read alike, the source gives them in different places.",
  "data": [
    {"molecule": "COC1=C(OC)[C@H](O)[C@H](C/C=C(\\C)CC/C=C(\\C)CCC=C(C)C)[C@@H](C)C1=O", "note": "[Compound 1, Antroquinonol A]", "values": [
      {"measurement": "IC50", "setting": "AsPC-1 [1]", "result": "> 25", "unit": "µM"},
      {"measurement": "IC50", "setting": "A549 [2]", "result": 25, "unit": "µM"},
      {"measurement": "AUC(0-t)", "setting": "[3]; ip", "result": "2.29 ± 0.142", "unit": "µM·h"},
      {"measurement": "Cmax", "setting": "[3]; ip", "result": "457 ± 45", "unit": "nM"},
      {"measurement": "Tmax", "setting": "[3]; ip", "result": "4 ± 3", "unit": "h"},
      {"measurement": "AUC(0-t)", "setting": "[3]; po", "result": "0.266 ± 0.088", "unit": "µM·h"},
      {"measurement": "Cmax", "setting": "[3]; po", "result": "79 ± 52", "unit": "nM"},
      {"measurement": "Tmax", "setting": "[3]; po", "result": "2 ± 1", "unit": "h"},
      {"measurement": "GI50", "setting": "HepG2 [4]", "result": 0.22, "unit": "µM"},
      {"measurement": "biotransformation in liver microsomes", "setting": "[5]", "result": "rapidly converted to a major metabolite"},
      {"measurement": "IC50", "setting": "H441 [6]", "result": 25, "unit": "µM"},
      {"measurement": "tolerability", "setting": "[7]", "result": "generally well-tolerated with no overt signs of toxicity"},
      {"measurement": "weight loss", "setting": "[7]", "result": "~4", "unit": "%"},
      {"measurement": "IC50", "setting": "MDA-MB-231", "result": "2.6 ± 0.05", "unit": "µM"},
      {"measurement": "IC50", "setting": "LNCaP", "result": "6.1 ± 0.07", "unit": "µM"},
      {"measurement": "antitumor effect reported", "setting": "[8]", "result": "tumor growth suppression"},
      {"measurement": "GI50", "setting": "Hep3B", "result": "> 30", "unit": "µM"},
      {"measurement": "IC50", "setting": "PANC-1 [9]", "result": 19, "unit": "µM"},
      {"measurement": "IC50", "setting": "PANC-1 [10]", "result": "> 25", "unit": "µM"},
      {"measurement": "IC50", "setting": "AsPC-1 [11]", "result": 20, "unit": "µM"},
      {"measurement": "IC50", "setting": "H441 [12]", "result": "> 25", "unit": "µM"},
      {"measurement": "biotransformation in liver microsomes", "setting": "[13]", "result": "rapidly converted to a major metabolite"},
      {"measurement": "fold more potent than previously reported", "setting": "A549 [14]; A549", "result": "~4", "unit": "fold"},
      {"measurement": "IC50", "setting": "A549 [14]; Homo sapiens, A549, 12 h, A549 (12 h) (ATCC), 1 triplicate, 15 duplicate", "result": "6.7 ± 2.5", "unit": "µM"},
      {"measurement": "fold less cytotoxic than reported for the natural product", "setting": "[15]; cell lines of Table 1 except A549", "result": "3–70 fold"},
      {"measurement": "cytotoxicity in tumor cell line panel", "setting": "[15]; panel of Table 1", "result": "only micromolar activity"},
      {"measurement": "IC50", "setting": "H838 tumor cell line", "result": "~3", "unit": "µM"},
      {"measurement": "antitumor activity reported in the literature", "setting": "Hep 3B tumor model", "result": "statistically significant antitumor activity"},
      {"measurement": "IC50", "setting": "HepG2 [16]", "result": "> 25", "unit": "µM"},
      {"measurement": "biotransformation in liver microsomes", "setting": "[17]", "result": "rapidly converted to a major metabolite"}
    ]}
  ]
}
